Screens: PubChem BioAssay, SRMLSC
This excerpt belongs to a sample that is enriched for hits.
BB579 growth dn: growth inhibitors of yeast BB579 in restrictive medium, primary screen, yeast lifespan-shortening project, S. cerevisiae. 0.51% of 140,000 active. inhibition, % at 10 µM. OD615, 48 h. AID 804, 2007;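 active means inhibition above a set limit, 3 SD over the mean compound inhibition, cut at about 44% in these data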
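controls = amphotericin B 10 µg/mL, positive | assay system = DeaD yeast strain BB579 | schedule = 48 h compound exposure at 30 °C after 4 h preincubation | detection = OD615 turbidity measurement | medium = restrictive CSMM-D medium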
PostGolgi yeast: phenotypic screen on post-Golgi transport, primary screen; inhibition, % at 10 µM; AID 739, 2007; post-Golgi transport phenotypic cell assay; 0.9% of 98,000 active;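 further: yeast cells grown in 1536-well plates; yeast grown about 18 h at 30C before absorbance read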
PostGolgi ctrl: growth inhibition of yeast control strain, primary screen, counter-screen for post-Golgi transport modulator project; 5% of 98,000 active; AID 738, 2007; efflux-deficient yeast background strain, growth absorbance A615, 16 h; inhibition, % at 10 µM
Yeast lifespan up: compounds extending yeast replicative lifespan, primary screen, S. cerevisiae, OD615; S. cerevisiae growth with nicotinamide; deaD strain in restrictive glucose medium; inhibition of the nicotinamide effect, % at 10 µM; 0.68% of 130,000 active;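 active means inhibition above a set limit, placed 3 SD over the median of all compounds, cut at about 26% in these data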;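 further: 0% = nicotinamide-treated wells and 100% = cells grown without nicotinamide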
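Assay system: engineered S. cerevisiae DeaD replicative-lifespan strain, galactose-grown log-phase cells; medium: restrictive CSMM-D dextrose medium; also added: nicotinamide, 1.5 mM, co-present with compound; schedule: 48 h compound exposure at 30 °C, humidified; detection: absorbance at 615 nm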
Starred values were filed as active, the others as inactive; / = no result given. Unless noted, no stated cut-off is given here; in the data, active means inhibition above about 30%; inactive means the rest.

SMILES	BB579 growth dn	PostGolgi yeast	PostGolgi ctrl	Yeast lifespan up
Clc1ccc2nnnc(-c3ccccc3)c2c1	45.5*	/	/	2.5
CCOc1cc(/C=N/NC(N)=O)cc(Br)c1OCC(=O)Nc1ccccc1C	-18.6	0.0	11.4	0.2
Clc1cccc(Cl)c1Cn1cnc2c(N3CCCCCC3)ncnc21	-78.4	0.7	34.0*	0.8
CCOC(=O)N1CCN(C(=O)CN(c2ccc(Oc3ccccc3)cc2)S(C)(=O)=O)CC1	-45.9	-6.0	9.8	-5.8
O=C(CSCc1ccccc1)NNC(=S)Nc1cccc(Cl)c1Cl	-13.2	-6.7	31.4*	-5.8
CCN1CCN(c2ncc(C(=O)Nc3ccccc3C(=O)OC)c3ccccc23)CC1	0.2	-6.3	-4.0	-5.7
Cc1cc(C)c(S(=O)(=O)N2CCCOC2CNC(=O)C(=O)NCc2ccco2)c(C)c1 (configuration not stated)	-19.7	/	/	-1.2
O=c1oc2ccccc2c(N2CCCC2)c1CN1CCCC1	85.8*	-9.7	0.9	-8.7
CCC1CCCCN1C(=S)NC1CCCCC1 (configuration not stated)	-35.3	/	/	3.8
c1ccc(-c2ccccn2)nc1	-49.5	/	/	5.9
CCOC(=O)c1sc(Nc2ccc(C)cc2C)nc1C	-42.4	4.1	52.0*	-8.3
CC(NC(=O)Cc1cccs1)c1ccc2c(c1)OCO2 (configuration not stated)	-43.1	12.5	37.2*	0.5
CCOC(=O)N1CCN(c2nc(-c3ccc(Cl)cc3)cs2)CC1	-8.3	-0.9	7.2	-2.6
Cc1cccc(NC(=O)CC2SC(=O)N(c3ccccc3)C2=O)c1 (configuration not stated)	50.3*	-3.7	-2.5	14.1
O=S(=O)(c1ccc(Cl)cc1)N1CCN=C1SCc1ccc(Cl)c(Cl)c1	-30.2	/	/	5.6
Cc1cc(NC(=O)CN2C(=O)NC3(CCCCC3)C2=O)no1	-0.3	/	/	2.1
CCn1c(-c2cc3c(C(F)(F)F)nn(C)c3s2)n[nH]c1=S	-46.2	4.4	40.6*	-33.1
Cc1ccc2ccccc2c1COC(=O)c1nonc1N	9.5	-3.9	74.5*	-4.6
O=C(c1ccc(Cl)cc1Cl)C1(n2cncn2)Oc2ccccc2C1O (configuration not stated)	-23.4	100.2*	96.0*	3.3
O=C(COc1cccc(Oc2ccccc2)c1)Nc1ccc(SC(F)F)cc1	-63.8	13.4	10.5	0.3
C/C(=N/NC(=O)C1CC1(c1ccccc1)c1ccccc1)c1cccs1 (configuration not stated)	-42.3	/	/	5.3
Cc1cc(/C=C2\SC(=S)NC2=O)c(C)n1C1CC1	-24.9	-0.2	56.0*	-13.6
CCn1c(CNc2ccc(Cl)cc2)nnc1SCc1ccccc1	-33.8	98.8*	92.5*	6.3
COc1ccc(-c2nc(N)n[nH]2)cc1OC	0.7	10.1	-4.2	-20.1
COc1ccc(Cn2nnnc2C(CC(C)C)N2CCN(c3ccccc3)CC2)cc1 (configuration not stated)	-7.0	14.4	63.2*	-9.8
SMILES	BB579 growth dn	PostGolgi yeast	PostGolgi ctrl	Yeast lifespan up
COC(=O)CCC(=O)Nc1cccc2ccccc12	-14.5	10.8	34.1*	-12.0
Cn1c(=O)cc(NCc2ccccc2)[nH]c1=O	-7.0	39.9*	-5.2	-4.8
COCCNC(=O)CN(C(=O)CCC(=O)Nc1nccs1)c1ccccc1OC	-36.9	-1.1	4.0	11.8
Cc1nc(SCC(=O)O)c2oc3ccccc3c2n1	-17.1	-18.9	-4.9	-13.5
CCCC(C)NC(=O)c1ccc(C2SCC(=O)N2Cc2ccco2)cc1 (configuration not stated)	-32.1	1.4	8.4	-3.5
O=C(NCc1ccc2[nH]c3c(c2c1)CCCC3)N1CCOCC1	-28.3	21.3	30.1*	-1.5
C=CCN=C(NC#N)SCc1ccccc1Cl	-61.0	0.9	-6.1	-12.6
COc1cc(CNCCc2ccccc2)ccc1OCc1ccc(Cl)nc1	-15.1	18.0	39.0*	-3.8
C=CCc1ccc(OCCOc2cccc3ccc(C)nc23)c(OC)c1	5.3	1.7	29.4	-4.2
CCOc1cc(CNCCO)cc(Br)c1OCc1ccc(Cl)cc1Cl	95.7*	27.0	90.0*	-36.2
COc1ccccc1Oc1nc(-c2ccccc2)cc(C)c1S(C)(=O)=O	-36.4	-1.1	21.1	-10.9
COc1nc(N(c2ccccc2)c2ccccc2)nc(-n2ccnc2)n1	-25.6	93.8*	95.7*	32.1
Cc1ccccc1CN1CCN(Cc2ccccc2C(F)(F)F)CC1	-18.1	1.3	-3.8	-8.2
c1ccc(-c2nc(NCC3CCCO3)c3oc4ccccc4c3n2)cc1 (configuration not stated)	-58.7	1.8	53.2*	-12.9
O=c1[nH]c(NC2CCCCC2)c([N+](=O)[O-])c(=O)[nH]1	-7.6	/	/	0.9
C/C(=N\N=C(/N)SC1CC(=O)N(c2ccc(Br)cc2)C1=O)c1cccs1 (configuration not stated)	-39.7	-5.4	41.4*	-15.5
COC(=O)c1ccc(N=C2S/C(=C\c3cc(C)n(-c4cccnc4)c3C)C(=O)N2C)cc1	-38.8	1.6	32.3*	-3.8
CCOc1ccc(S(=O)(=O)Nc2ccc(F)cc2)c(C)c1C	-38.2	-13.8	54.9*	5.8
C/C(=N/NC(=O)c1cnccn1)c1cccs1	7.4	/	/	0.9
C/C(=N\N=C(/N)SC1CC(=O)N(c2ccccc2)C1=O)c1cccs1 (configuration not stated)	-36.9	6.8	2.7	-7.6
CCOC(=O)c1cc(C(=O)c2cccs2)n2ccc(C(C)=O)cc12	-39.6	1.4	82.5*	-8.4
Brc1ccccc1OCCOc1cccc2cccnc12	-40.9	/	/	-0.9
Clc1ccc(OCc2cnc(Cl)s2)cc1	-37.7	-4.9	29.8	-20.1
CCOc1cc(/C=C2\SC(=S)N(Nc3ccccc3)C2=O)ccc1O	-36.7	8.8	61.1*	-12.7
O=C(CN1C(=O)c2cccc3cccc(c23)C1=O)N1CCN(Cc2ccc3c(c2)OCO3)CC1	-45.2	-4.4	9.3	-9.5
SMILES	BB579 growth dn	PostGolgi yeast	PostGolgi ctrl	Yeast lifespan up
CCOC(=O)n1c(=O)n(Cc2ccc(Cl)c(Cl)c2)c2ccccc21	-62.5	0.5	65.7*	3.3
Cc1cc2cc(CNC(=O)c3ccc(S(=O)(=O)N(C)C)cc3)ccc2n1C	-16.6	3.4	30.9*	-2.9
CC1CCCCC1NC(=O)/C(C#N)=C/c1ccccc1F (configuration not stated)	-24.6	/	/	63.1*
O=C(Nc1ccccc1F)c1ccc(COc2ccc(Cl)cc2Cl)o1	-37.4	/	/	/
CCc1cc2cc(C(=O)N3CCN(Cc4ccccc4)CC3)sc2s1	-27.6	18.4	34.7*	-16.2
CC1CCc2nn(CC(=O)NCCC3=CCCCC3)cc2C1 (configuration not stated)	-10.6	-4.8	36.5*	-1.0
